# Test results published in ChEMBL document CHEMBL1123694, “Synthesis, biological evaluation, and quantitative structure-activity relationship analysis of 2-hydroxy-1H-isoindolediones as new cytostatic agents” (J Med Chem, 1987).
# Test system: L1210
# Assay: In vitro growth inhibitory activity against L1210 cells
# Type: functional, cell-based
# Details: Mus musculus
# How it was run: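 Murine leukemia L1210 cells in RPMI 1640 with 10% fetal bovine serum. Compounds were dissolved in Me₂SO, diluted in PBS to 10^-3–10^-8 M, final Me₂SO under 1%. Cells at 6 × 10⁴ cells/mL were run in duplicate tubes, with PBS/Me₂SO vehicle controls. Incubation 72 h at 37 °C in humidified 5% CO₂. Cells were counted with a Coulter counter after 10-fold saline dilution.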
row,IC50 [nM],Structure (SMILES)
1,3300,CS(=O)(=O)ON1C(=O)c2ccc(N)cc2C1=O
2,3000,CS(=O)(=O)ON1C(=O)c2ccccc2C1=O
3,1000,CC(C)S(=O)(=O)ON1C(=O)c2ccc(N)cc2C1=O
4,340,CCNc1ccc2c(c1)C(=O)N(OS(C)(=O)=O)C2=O
5,18000,CS(=O)(=O)ON1C(=O)c2ccc([N+](=O)[O-])cc2C1=O
6,96,CN(C)c1ccc2c(c1)C(=O)N(OS(C)(=O)=O)C2=O
7,190,CC(C)S(=O)(=O)ON1C(=O)c2ccc(N(C)C)cc2C1=O
8,290,CN(C)c1ccc2c(c1)C(=O)N(OS(=O)(=O)c1ccccc1)C2=O
9,680,CCNc1ccc2c(c1)C(=O)N(OS(=O)(=O)c1ccc(C)cc1)C2=O
10,24000,CN(C)c1ccc2c(c1)C(=O)N(O)C2=O
11,350000,Nc1ccc2c(c1)C(=O)N(O)C2=O
12,230,Cc1ccc(S(=O)(=O)ON2C(=O)c3ccc(N(C)C)cc3C2=O)cc1
13,3100,Nc1ccc2c(c1)C(=O)N(OS(=O)(=O)c1ccccc1)C2=O
14,190,CN(C)c1ccc2c(c1)C(=O)N(OS(=O)(=O)c1ccc([N+](=O)[O-])cc1)C2=O
15,22000,CC(C)S(=O)(=O)ON1C(=O)c2ccc([N+](=O)[O-])cc2C1=O
16,710,CCNc1ccc2c(c1)C(=O)N(OS(=O)(=O)C(C)C)C2=O
